Screening data: PubChem, several laboratories
Cl transport mod = KCC2 (human) Cl- transport modulation | AID 1456 | B-score of Tl+ flux slope (higher = more flux/activation; lower = inhibition) at 10 µM | KCC2 cells, thallium flux FluoZin-2 fluorescence | 190,000 compounds, 2.2% hits;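 active = thallium flux slope and its plate-corrected score both differing from the plate sample mean at a set confidence after two filtering rounds, in either direction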;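 also: slope of fluorescence scaled to starting intensity during 10 to 20 s after thallium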
Autophagy HCS = alters autophagy in cells; MEF GFP-LC3 puncta imaging; test concentration mostly 10 µM; calls only at 10 µM (by protocol); 190,000 compounds, 0.98% hits;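 active = percentage of spot-positive cells more than 3 SD above its plate mean, without a fluorescence outlier flag or 80% toxicity; inconclusive = no clear call, values can overlap the other calls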;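 also: spot-positive cell cutoff set from DMSO-treated cells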
WT yeast gro inh = growth inhibition of WT yeast, mitochondrial fusion screen; AID 1362; 190,000 compounds, 2.1% hits; inhibition, % at 10 µM; mitochondrial fusion phenotypic screen, WT strain; in the data active = inhibition above about 58%; tested in S. cerevisiae
Ins promoter up = MIN6 insulin promoter up-regulation; MIN6 insulin promoter-GFP reporter, high-content imaging; stronger effect = higher value; z-score at 5 µM; 190,000 compounds, 0.3% hits; AID 1625;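 active = z-score above 3 at 5 µM with at least 500 cells counted in the well; inconclusive = wells under 500 cells, flagged as cytotoxic or low count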
Rad51 HR inh = blocks human Rad51 in homologous recombination. AID 1385. 200,000 compounds, 0.085% hits. hRad51 DNA strand exchange, fluorescence dequenching. Q06609. inhibition, % at 10 µM;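 active = inhibition above 40% at the single screening dose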;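 also: 0% = DMSO control wells and 100% = blanks with heterologous ssDNA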
Target sequence (Q06609 whole entry, looked up): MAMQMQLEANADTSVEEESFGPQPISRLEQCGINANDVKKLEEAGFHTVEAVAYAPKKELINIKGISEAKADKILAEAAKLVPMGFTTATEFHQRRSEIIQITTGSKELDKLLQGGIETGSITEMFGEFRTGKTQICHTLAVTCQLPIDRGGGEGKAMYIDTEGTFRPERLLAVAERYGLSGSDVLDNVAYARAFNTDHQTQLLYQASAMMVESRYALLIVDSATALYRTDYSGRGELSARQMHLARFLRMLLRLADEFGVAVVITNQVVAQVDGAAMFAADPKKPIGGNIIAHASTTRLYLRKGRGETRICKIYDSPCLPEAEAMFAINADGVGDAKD
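Material: hRad51 filaments on single-stranded DNA; Reagent: Donor/quencher-labelled 47-bp dsDNA substrate; Compound: 10 µM final, single point; Schedule: 37 °C 15-min filament assembly, 30-min compound preincubation, 15-min exchange; Technique: FRET fluorescence, excitation 485 nm, emission 520 nm; Benchmarks: control wells and blank wells on each plate.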
SKKanGAS inh = SKKanGAS growth inhibition | S. pyogenes SKKanGAS, kanamycin growth, BacTiter-Glo, 6 h | inhibition, % at 7.5 µM | 300,000 compounds, 1.3% hits;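 active = mean replicate score, as percent of positive control median, at least 50; inconclusive = mean below 50 but one replicate at or above 50; inactive = mean and every replicate below 50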;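 also: strain carries kanamycin resistance gene driven by streptokinase promoter and grows in 40 µg/ml kanamycin; loss of luminescence reflects streptokinase promoter inhibition or plain growth inhibition; 0% = median of DMSO wells and 100% = positive control at its reference dose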
KCC2 secondary = confirmation of human KCC2 transport modulators; 3,700 compounds, 15% hits; shares compounds with Cl transport mod; HEK293-KCC2, thallium flux, FluoZin2 fluorescence; stronger effect = higher value; normalised thallium flux (F/F0 slope) at 10 µM;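 active = thallium flux slope above the same plate's solvent-only control mean plus 3 SD; inconclusive = the two replicate wells disagree; inactive = no significant difference from solvent-only control wells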
KCC2 bumet counter = thallium flux despite bumetanide block in KCC2 cells, secondary assay 3; shares compounds with Cl transport mod; HEK293-KCC2 + bumetanide/ouabain, thallium flux FluoZin2; stronger effect = higher value; normalized thallium flux at 10 µM; 3,700 compounds, 49% hits;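 active = thallium entry rate above the same plate's blocked-transporter control wells by more than 3 SD; inconclusive = the two repeat wells disagree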;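 also: raw slope of fluorescence over initial fluorescence between 10 and 20 s after thallium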
KCC2 sec2 = KCC2 (human) modulation, second secondary assay; shares compounds with Cl transport mod; 3,700 compounds, 23% hits; AID 1715; normalized thallium flux at 10 µM; HEK293-KCC2, thallium flux FluoZin2 fluorescence; actives lie on both sides; F/F0 rise rate, 10–20 s post-thallium;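 active = thallium flux slope more than 3 SD above or below the plate's solvent-only control mean, mostly below; inconclusive = the two repeat wells disagreed; inactive = no significant shift from solvent-only controls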;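 also: raw slope with 0.1% DMSO as baseline and bumetanide as block control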
HEK293 Tl flux = parental HEK flux effect, counter-screen. thallium flux rate (normalised fluorescence) at 10 µM. shares compounds with Cl transport mod. 3,700 compounds, 46% hits. HEK293 parental cells, thallium flux FluoZin2, ouabain; baseline-ratio fluorescence slope, 10–20 s after thallium. AID 1716;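 active = thallium flux rate significantly above the same plate's solvent-only control wells, beyond their mean plus 3 SD; inconclusive = the two replicate wells gave conflicting results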
KCC2 retest ouab = modulates human KCC2 on retest with ouabain; shares compounds with Cl transport mod; HEK293-KCC2, thallium flux FluoZin2 fluorescence; bidirectional: low = inhibitor, high = activator; raw Tl+ flux slope (below DMSO = inhibition, above = activation) at 10 µM; 3,700 compounds, 48% hits; AID 1717;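 active = thallium flux slope beyond 3 SD from same-plate DMSO control mean in most replicates, usually higher, sometimes lower; inconclusive = repeat tests gave conflicting results; inactive = no significant difference from controls in most replicates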;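 also: slope of initial-normalized fluorescence between seconds 10 and 20 after thallium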
HEK293 Tl flux2 = acts in parental HEK cells, second KCC2 counter-screen; shares compounds with Cl transport mod; HEK293 parental, thallium flux FluoZin-2 fluorescence slope; thallium flux slope at 10 µM; 3,700 compounds, 33% hits;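 active = thallium flux slope above the same plate's solvent-control mean plus 3 SD in both duplicate wells; inconclusive = duplicate wells that disagreed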;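 also: run without ouabain in cells lacking the KCC2 cotransporter; slope of fluorescence scaled to its starting value between 10 and 20 s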
Active calls of the source: *. Compounds with a hit are over-represented: about 4.2% of the library has one in this group of screens.

`C=CC(C)N1C(=O)S/C(=C\c2ccc(N3CCOCC3)cc2C)C1=O` (centres undefined) gave Cl transport mod 0.32, Autophagy HCS inactive, WT yeast gro inh -3, Ins promoter up -0.03, Rad51 HR inh -23 and SKKanGAS inh 34.
For Cc1ccc(OC/C(O)=C(\C#N)c2nc3ccccc3s2)cc1 the results were Cl transport mod -4.3*, Autophagy HCS inactive, WT yeast gro inh 7, Ins promoter up 0.48, Rad51 HR inh -3, SKKanGAS inh 57*, KCC2 secondary 0.015, KCC2 bumet counter 0.0068*, KCC2 sec2 0.022*, HEK293 Tl flux inconclusive, KCC2 retest ouab 0.012* and HEK293 Tl flux2 0.011.
Cc1ccsc1/C=N/n1c(-c2ccccc2)n[nH]c1=S was read as Cl transport mod 9.8*, Autophagy HCS inactive, WT yeast gro inh -3, Ins promoter up 0.36, SKKanGAS inh 1, KCC2 secondary 0.014*, KCC2 bumet counter 0.039*, KCC2 sec2 0.036, HEK293 Tl flux 0.015*, KCC2 retest ouab inconclusive and HEK293 Tl flux2 0.013*.
Screening CCCN(C(=O)Cc1ccc(S(=O)(=O)N2CCOCC2)s1)c1c(N)n(Cc2ccccc2)c(=O)[nH]c1=O returned SKKanGAS inh 8.
COc1ccc(/C=C/C(=O)NC(=S)N2CCN(c3ccccn3)CC2)cc1 was read as Cl transport mod 5.9*, Ins promoter up 0.1, Rad51 HR inh 4, SKKanGAS inh 8, KCC2 secondary 0.0054, KCC2 bumet counter 0.024*, KCC2 sec2 0.032, HEK293 Tl flux 0.013*, KCC2 retest ouab inconclusive and HEK293 Tl flux2 0.015*.
`COc1ccccc1-c1nc(=S)c(C(C)=O)c(C)[nH]1` gave Cl transport mod 1.2, Ins promoter up 0.51, Rad51 HR inh 7 and SKKanGAS inh -2.
Cc1nn(-c2ccccc2)c2ncc(C(=O)c3cc(Cl)ccc3O)cc12 was read as Cl transport mod 0.059, Autophagy HCS inactive, WT yeast gro inh 20, Ins promoter up -0.14, Rad51 HR inh -7 and SKKanGAS inh 0.
For COc1ccccc1C(=O)NNC(=O)C(=O)NCc1ccccc1 the results were Cl transport mod 23*, Autophagy HCS inactive, WT yeast gro inh -15, Ins promoter up 0.39, SKKanGAS inh 2, KCC2 secondary 0.025*, KCC2 bumet counter 0.046*, KCC2 sec2 0.037, HEK293 Tl flux 0.028*, KCC2 retest ouab 0.048* and HEK293 Tl flux2 0.014*.
CCc1ccc(OCc2nnc(SCC(=O)Nc3cccc(C(=O)N4CCOCC4)c3)o2)cc1 was read as Cl transport mod -3.4*, Autophagy HCS inactive, WT yeast gro inh -17, Ins promoter up -0.33, Rad51 HR inh 5, SKKanGAS inh 2, KCC2 secondary 0.0057, KCC2 bumet counter 0.0046, KCC2 sec2 0.029, HEK293 Tl flux 0.0072, KCC2 retest ouab 0.017 and HEK293 Tl flux2 0.01.
